Experimental data: ChEMBL document CHEMBL1144503, “Structure determination of inonotsuoxides A and B and in vivo anti-tumor promoting activity of inotodiol from the sclerotia of Inonotus obliquus” (Bioorg Med Chem, 2007)

Tests used:
Raji = experiment: Cell viability in Raji cells at 1000 mol ratio/TPA relative to control; format: functional, Homo sapiens
How it was run: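 Raji cells under the EBV-EA induction conditions (n-butyric acid 4 mmol plus TPA 32 pmol, 48 h, 37 C), with test compound added in DMSO at 1000 mol ratio to TPA. Viability was assayed by Trypan blue staining and reported as a percentage.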

Human gammaherpesvirus 4 [1] = experiment: Inhibition of TPA-induced EBV-EA activation in Raji cells at 1000 mol ratio/TPA relative to control; values are per cent of control
Human gammaherpesvirus 4 [2] = experiment: Inhibition of TPA-induced EBV-EA activation in Raji cells at 100 mol ratio/TPA relative to control; values are per cent of control
Human gammaherpesvirus 4 [3] = experiment: Inhibition of TPA-induced EBV-EA activation in Raji cells at 500 mol ratio/TPA relative to control; values are per cent of control
Human gammaherpesvirus 4 [4] = experiment: Inhibition of TPA-induced EBV-EA activation in Raji cells at 10 mol ratio/TPA relative to control; values are per cent of control
Mus musculus [5] = species on record: Mus musculus; experiment: Toxicity in ICR mouse with DMBA/TPA-induced papilloma; format: organism-based; settings: in vivo
How it was run: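 Specific pathogen-free female ICR mice, 6 weeks old, in three groups of 15. Shaved backs were initiated topically with DMBA (390 nmol) in 0.1 ml acetone. From one week later, TPA (1.7 nmol) in 0.1 ml acetone was applied to the skin twice weekly. Treated groups also received 85 nmol of test agent with TPA. Mice were followed to week 20.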

Mus musculus [6] = species on record: Mus musculus; experiment: Suppression of DMBA/TPA-induced papilloma-formation in ICR mouse at 85 nmol within 10 week; format: functional
Mus musculus [7] = species on record: Mus musculus; experiment: Suppression of DMBA/TPA-induced papilloma-formation in ICR mouse within 10 week; format: functional

CC(=O)O[C@H]1C[C@H]([C@@H](C)[C@H]2CC[C@@]3(C)C4=C(CC[C@]23C)[C@@]2(C)CC[C@H](OC(C)=O)C(C)(C)[C@@H]2CC4)OC1(C)C showed an Activity (Raji) of 70%.

With C[C@@H]([C@H]1CC[C@@]2(C)C3=C(CC[C@]12C)[C@@]1(C)CC[C@H](O)C(C)(C)[C@@H]1CC3)[C@H]1C[C@H](O)C(C)(C)O1 [INONOTSUOXIDE A] the “level, % of control” value (Human gammaherpesvirus 4 [1]) was 6.3%, the “level, % of control” value (Human gammaherpesvirus 4 [2]) was 71.3% and the “level, % of control” value (Human gammaherpesvirus 4 [3]) was 42%. For the same compound, the Activity (Raji) was 70% and the “level, % of control” value (Human gammaherpesvirus 4 [4]) was 94.3%.

CC(=O)O[C@H]1CC[C@]2(C)C3=C(CC[C@H]2C1(C)C)[C@]1(C)CC[C@H]([C@@H](CCC=C(C)C)C(=O)O)[C@@]1(C)CC3 [ACETYL TRAMETENOLIC ACID] was tested, and the “level, % of control” value (Human gammaherpesvirus 4 [1]) was 12.7%, the “level, % of control” value (Human gammaherpesvirus 4 [2]) was 79% and the “level, % of control” value (Human gammaherpesvirus 4 [3]) was 47.8%. For the same compound, the Activity (Raji) was 70% and the “level, % of control” value (Human gammaherpesvirus 4 [4]) was 100%.

With CC(C)=CCC[C@@H](C(=O)O)[C@H]1CC[C@@]2(C)C3=C(CC[C@]12C)[C@@]1(C)CC[C@H](O)C(C)(C)[C@@H]1CC3 [TRAMETENOLIC ACID] the “level, % of control” value (Human gammaherpesvirus 4 [1]) was 9.2%, the “level, % of control” value (Human gammaherpesvirus 4 [2]) was 75.4% and the “level, % of control” value (Human gammaherpesvirus 4 [3]) was 45%. The Activity (Raji) was 70% and the “level, % of control” value (Human gammaherpesvirus 4 [4]) was 98.6%.

For CC1(C)CC[C@]2(C(=O)O)CC[C@]3(C)C(=CC[C@@H]4[C@@]5(C)CC[C@H](O)C(C)(C)[C@@H]5CC[C@]43C)[C@@H]2C1 [OLEANOLIC_ACID], the Activity (Mus musculus [5]) was “Non-toxic” and the Activity (Mus musculus [6]) was less than 30%.

CC(C)=CC[C@@H](O)[C@@H](C)[C@H]1CC[C@@]2(C)C3=C(CC[C@]12C)[C@@]1(C)CC[C@H](O)C(C)(C)[C@@H]1CC3 [INOTODIOL] was tested, and the “level, % of control” value (Human gammaherpesvirus 4 [1]) was 2.4%, the “level, % of control” value (Human gammaherpesvirus 4 [2]) was 66.1% and the “level, % of control” value (Human gammaherpesvirus 4 [3]) was 37.6%. The Activity (Raji) was 70%, the Activity (Mus musculus [5]) was “Non-toxic” and the “level, % of control” value (Human gammaherpesvirus 4 [4]) was 93.1%. It also gave an Activity (Mus musculus [7]) of less than 30%.

For CC(C)=CCC[C@@H](C)[C@H]1CC[C@@]2(C)C3=C(CC[C@]12C)[C@@]1(C)CC[C@H](O)C(C)(C)[C@@H]1CC3 [LANOSTEROL], the “level, % of control” value (Human gammaherpesvirus 4 [1]) was 4.9%, the “level, % of control” value (Human gammaherpesvirus 4 [2]) was 74.3% and the “level, % of control” value (Human gammaherpesvirus 4 [3]) was 44.7%. For the same compound, the Activity (Raji) was 70% and the “level, % of control” value (Human gammaherpesvirus 4 [4]) was 96.3%.
